Test results: ChEMBL document CHEMBL4842338, “System-oriented optimization of multi-target 2,6-diaminopurine derivatives: Easily accessible broad-spectrum antivirals active against flaviviruses, influenza virus and SARS-CoV-2” (Eur J Med Chem, 2021)
The source made the active and inactive calls. The rule behind the calls is not given here.

Tests used:
[1] = tested on: Huh-7; test: (§1) Cytotoxicity against human Huh-7 cells assessed as reduction in cell viability by Celltiter-Glo luminescent cell viability assay; format: cell-based; conditions: huh-7
Outline: (§2)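 Compound-exposed cells assessed by CellTiter-Glo luminescence versus DMSO control; CC50 from dose-response.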

[2] = as §1; format: cell-based; conditions: Huh-7 cells; outline: as §2
[3] = tested on: Zika virus; test: Antiviral activity against Zika virus H/PF/2013 infected in pre-seeded Huh-7 cells assessed as inhibition of viral replication incubated for 72 hrs by immunodetection based secondary yield reduction assay; format: functional, organism-based; conditions: H/PF/2013, Huh-7, 72 h
[4] = Selectivity index, ratio of CC50 for human Huh-7 cells to IC50 for Zika virus H/PF/2013 infected in pre-seeded Huh-7 cells assessed as inhibition of viral replication incubated for 72 hrs by immunodetection based secondary yield reduction assay; format: toxicity, cell-based; conditions: read-out: Selectivity Index
[5] = tested on: dengue virus type 2; test: Antiviral activity against Dengue virus serotype 2 New Guinea C infected in pre-seeded Huh-7 cells assessed as inhibition of viral replication incubated for 72 hrs by immunodetection based secondary yield reduction assay; format: functional, organism-based
[6] = Selectivity index, ratio of CC50 for human Huh-7 cells to IC50 for Dengue virus serotype 2 New Guinea C infected in pre-seeded Huh-7 cells assessed as inhibition of viral replication incubated for 72 hrs by immunodetection based secondary yield reduction assay; format: toxicity, cell-based; conditions: read-out: Selectivity Index
[7] = molecular target: CDK9/cyclin T1 (Homo sapiens, UniProt P50750); test: Inhibition of human full length CDK9/ His-tagged cT1 assessed as residual activity at 5 uM using CDKtide as a substrate in the presence of BSA incubated for 10 mins by scintillation counting analysis relative to control; format: protein-complex assay; conditions: full length CDK9/His-tagged cyclin T1 complex, probe CDKtide, read-out: Activity
Outline: (§3)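 Compounds at fixed 5 μM; 10–50 ng kinase, substrate and NP-40/BSA per supplementary table, 10 μL at 30 °C for 10 min in low-binding tubes. Reactions spotted on filter, dried, scintillation counted. Mean ± SD of two independent experiments.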

[8] = molecular target: Abl (Tyrosine-protein kinase ABL1) (Homo sapiens, UniProt P00519); test: Inhibition of human recombinant N terminal His6 tagged Abl (27 to end residue) assessed as residual activity at 5 uM using KKGEAIYAADFA-NH2 as a substrate in the presence of NP-40 incubated for 10 mins by scintillation counting analysis relative to control; conditions: probe KKGEAIYAADFA-NH2, read-out: Activity; outline: as §3
[9] = molecular target: Fyn (Tyrosine-protein kinase Fyn) (Homo sapiens, UniProt P06241); test: Inhibition of human recombinant N terminal His6 tagged full length Fyn assessed as residual activity at 5 uM using […] as a substrate in the presence of NP-40 incubated for 10 mins by scintillation counting analysis relative to control; conditions: probe […], read-out: Activity; outline: as §3
[10] = Selectivity index, ratio of CC50 for human Huh-7 cells to IC50 for West Nile virus lineage 1 (Italy/2009) infected in pre-seeded Huh-7 cells assessed as inhibition of viral replication incubated for 48 hrs by immunodetection based direct yield reduction assay; format: toxicity, cell-based; conditions: read-out: Selectivity Index
Outline: (§4)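 Direct yield reduction in Huh7 cells (7000/well), infected with 50 TCID₅₀ of DENV or ZIKV, or 25 TCID₅₀ of WNV. Adsorption 1 h at 37 °C, then virus removed and serial compound dilutions added. Incubated 72 h (DENV, ZIKV) or 48 h (WNV). Viral antigen immunodetected on the monolayer. IC₅₀ by non-linear regression, mean of three experiments. SI = CC₅₀ (Huh7, CellTiter-Glo luminescence)/IC₅₀.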

[11] = Inhibition of DENV NS5-MTase domain using GpppA2'OMe-RNA74 as a substrate incubated for 30 mins by filter binding assay; design: species or system dengue virus type 2; conditions: read-out: IC50
Outline: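 MTase (1 μM) incubated with increasing inhibitor in 40 mM Tris-HCl pH 7.5, 5 mM DTT, 10 μM AdoMet ([3H]-labelled), 0.5 μM GpppA2′OMe-RNA74 substrate, 30 °C for 30 min; stopped in ice-cold 100 μM AdoHcy; DEAE filter binding, scintillation counting.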

[12] = Selectivity index, ratio of CC50 for human Huh-7 cells to IC50 for West Nile virus lineage 1 (Italy/2009) infected in pre-seeded Huh-7 cells assessed as inhibition of viral replication incubated for 48 hrs by immunodetection based plaque reduction assay; format: toxicity, cell-based; conditions: read-out: Selectivity Index
[13] = molecular target: PIK3CA (Phosphatidylinositol 4,5-bisphosphate 3-kinase catalytic subunit alpha isoform) (Homo sapiens, UniProt P42336); test: Inhibition of human full length PIK3CA assessed as residual activity at 5 uM using PI:PS (1:3) as a substrate incubated for 10 mins by scintillation counting analysis relative to control; conditions: full length PIK3CA enzyme, probe PI:PS (1:3), read-out: Activity
Outline: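 Radiometric kinase reaction with 10–50 ng enzyme and compound fixed at 5 μM, 10 μL at 30 °C for 10 min. Reactions spotted on filter and counted by scintillation. Residual activity is the mean ± SD of two independent experiments.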

[14] = tested on: West Nile virus; test: Antiviral activity against West Nile virus lineage 1 (Italy/2009) infected in pre-seeded Huh-7 cells assessed as inhibition of viral replication incubated for 48 hrs by immunodetection based direct yield reduction assay; format: functional, organism-based
[15] = Inhibition of full length ZIKA virus NS5 RNA dependent RNA polymerase incubated for 10 mins by picogreen staining based fluorescent analysis (Rvb= 1+/-0.2 uM)
[16] = tested on: West Nile virus; test: Antiviral activity against West Nile virus lineage 1 (Italy/2009) infected in pre-seeded Huh-7 cells assessed as inhibition of viral replication incubated for 48 hrs by immunodetection based plaque reduction assay; format: functional, organism-based; conditions: Huh-7, 48 h
[17] = Inhibition of full length Dengue virus 2 NS5 RNA dependent RNA polymerase incubated for 10 mins by picogreen staining based fluorescent analysis (Rvb= 0.32+/-0.05 uM); design: species or system dengue virus type 2
[18] = molecular target: Src (Proto-oncogene tyrosine-protein kinase Src) (Homo sapiens, UniProt P12931); test: Inhibition of human recombinant N terminal His6 tagged full length Src assessed as residual activity at 5 uM using KVEKIGEGTYGVVYK as a substrate in the presence of NP-40 incubated for 10 mins by scintillation counting analysis relative to control; conditions: probe KVEKIGEGTYGVVYK, read-out: Activity; outline: as §3
[19] = Antioxidant activity assessed as inhibition of ABTS radical scavenging activity at 10 uM to 1 mM measured after 10 mins; format: functional
Outline: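 ABTS radical solution diluted in ethanol (1:100) to A734 0.70; 3.0 mL mixed with 30 μL sample in DMSO at 10 μM–1 mM; A734 read after exactly 10 min; ascorbic acid reference; % scavenging = (A0−As)/A0×100.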

[20] = Inhibition of Dengue virus 2 […] RNA dependent RNA polymerase incubated for 10 mins by picogreen staining based fluorescent analysis (Rvb= 0.27+/-0.03 uM); design: species or system dengue virus type 2
[21] = Inhibition of full length ZIKV NS5-MTase domain using 7MeGpppAC4 as a substrate incubated for 30 mins by filter binding assay; design: species or system Zika virus
[22] = Selectivity index, ratio of CC50 for human Huh-7 cells to IC50 for Dengue virus serotype 2 New Guinea C infected in pre-seeded Huh-7 cells assessed as inhibition of viral replication incubated for 72 hrs by immunodetection based direct yield reduction assay; format: toxicity, cell-based; conditions: read-out: Selectivity Index; outline: as §4
[23] = tested on: dengue virus type 2; test: Antiviral activity against Dengue virus serotype 2 New Guinea C infected in pre-seeded Huh-7 cells assessed as inhibition of viral replication incubated for 72 hrs by immunodetection based direct yield reduction assay; format: functional, organism-based; conditions: Dengue virus, New Guinea C, Huh-7, 72 h; read-out: IC50
[24] = Dengue virus, New Guinea C, Huh-7, 72 h, read-out: IC50
[25] = West Nile virus, lineage 1 (Italy/2009), Huh-7, 48 h, read-out: IC50

Abl (Tyrosine-protein kinase ABL1), sequence (P00519 whole entry): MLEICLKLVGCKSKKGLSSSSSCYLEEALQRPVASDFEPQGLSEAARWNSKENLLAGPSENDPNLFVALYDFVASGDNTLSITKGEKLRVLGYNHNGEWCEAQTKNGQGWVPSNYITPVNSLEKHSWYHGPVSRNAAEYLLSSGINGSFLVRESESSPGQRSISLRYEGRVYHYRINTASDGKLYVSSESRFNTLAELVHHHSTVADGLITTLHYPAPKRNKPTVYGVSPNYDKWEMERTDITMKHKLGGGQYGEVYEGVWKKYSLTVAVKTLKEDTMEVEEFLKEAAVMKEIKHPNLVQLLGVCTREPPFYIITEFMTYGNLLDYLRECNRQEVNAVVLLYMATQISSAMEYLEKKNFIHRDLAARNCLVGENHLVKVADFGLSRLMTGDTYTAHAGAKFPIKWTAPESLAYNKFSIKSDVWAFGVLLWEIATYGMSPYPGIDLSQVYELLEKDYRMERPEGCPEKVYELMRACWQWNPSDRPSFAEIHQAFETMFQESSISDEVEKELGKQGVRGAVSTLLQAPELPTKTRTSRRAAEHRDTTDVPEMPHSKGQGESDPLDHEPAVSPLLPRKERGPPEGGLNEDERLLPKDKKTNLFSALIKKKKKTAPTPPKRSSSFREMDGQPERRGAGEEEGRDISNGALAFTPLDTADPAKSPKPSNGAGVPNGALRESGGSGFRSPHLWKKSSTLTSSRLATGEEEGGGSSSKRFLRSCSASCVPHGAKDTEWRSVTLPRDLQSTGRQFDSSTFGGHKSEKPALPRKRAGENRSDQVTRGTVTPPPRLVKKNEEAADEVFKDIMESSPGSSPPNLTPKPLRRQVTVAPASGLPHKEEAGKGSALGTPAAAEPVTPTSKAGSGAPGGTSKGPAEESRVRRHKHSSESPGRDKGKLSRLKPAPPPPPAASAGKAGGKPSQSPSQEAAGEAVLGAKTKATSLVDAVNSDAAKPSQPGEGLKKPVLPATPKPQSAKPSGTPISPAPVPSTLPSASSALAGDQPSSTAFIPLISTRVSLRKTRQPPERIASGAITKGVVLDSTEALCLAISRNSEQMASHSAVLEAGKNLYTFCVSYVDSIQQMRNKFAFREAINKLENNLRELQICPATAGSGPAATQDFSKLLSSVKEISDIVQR
CDK9/cyclin T1, sequence (O60563 whole entry): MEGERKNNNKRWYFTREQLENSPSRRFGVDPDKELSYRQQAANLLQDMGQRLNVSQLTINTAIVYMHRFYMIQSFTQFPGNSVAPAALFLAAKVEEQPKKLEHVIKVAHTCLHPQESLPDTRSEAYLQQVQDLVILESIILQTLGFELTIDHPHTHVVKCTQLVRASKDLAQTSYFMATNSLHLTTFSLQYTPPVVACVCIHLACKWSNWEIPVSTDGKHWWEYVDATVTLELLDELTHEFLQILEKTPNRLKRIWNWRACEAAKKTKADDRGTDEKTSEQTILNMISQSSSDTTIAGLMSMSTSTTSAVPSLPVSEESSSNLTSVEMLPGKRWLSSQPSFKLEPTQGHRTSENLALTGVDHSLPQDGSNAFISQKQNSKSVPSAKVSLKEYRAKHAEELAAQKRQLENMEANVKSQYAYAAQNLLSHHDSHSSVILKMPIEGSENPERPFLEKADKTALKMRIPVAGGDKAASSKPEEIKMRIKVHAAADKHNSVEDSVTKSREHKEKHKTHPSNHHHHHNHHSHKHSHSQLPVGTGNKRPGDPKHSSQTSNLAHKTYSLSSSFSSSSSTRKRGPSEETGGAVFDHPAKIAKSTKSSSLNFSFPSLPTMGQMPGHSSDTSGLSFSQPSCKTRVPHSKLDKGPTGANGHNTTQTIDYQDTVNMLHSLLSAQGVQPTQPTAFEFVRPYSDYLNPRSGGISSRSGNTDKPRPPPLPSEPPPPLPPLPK
CDK9/cyclin T1, sequence (P50750 whole entry): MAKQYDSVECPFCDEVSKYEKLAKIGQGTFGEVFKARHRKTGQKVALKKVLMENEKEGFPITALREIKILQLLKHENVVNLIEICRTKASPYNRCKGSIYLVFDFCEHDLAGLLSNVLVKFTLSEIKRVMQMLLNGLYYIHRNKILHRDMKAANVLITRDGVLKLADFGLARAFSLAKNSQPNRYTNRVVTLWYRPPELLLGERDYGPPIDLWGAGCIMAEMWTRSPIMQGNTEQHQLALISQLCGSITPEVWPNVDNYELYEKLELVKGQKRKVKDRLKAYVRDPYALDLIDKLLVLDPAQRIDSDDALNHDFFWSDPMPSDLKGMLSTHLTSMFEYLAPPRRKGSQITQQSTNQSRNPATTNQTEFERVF
Fyn (Tyrosine-protein kinase Fyn), sequence (P06241 whole entry): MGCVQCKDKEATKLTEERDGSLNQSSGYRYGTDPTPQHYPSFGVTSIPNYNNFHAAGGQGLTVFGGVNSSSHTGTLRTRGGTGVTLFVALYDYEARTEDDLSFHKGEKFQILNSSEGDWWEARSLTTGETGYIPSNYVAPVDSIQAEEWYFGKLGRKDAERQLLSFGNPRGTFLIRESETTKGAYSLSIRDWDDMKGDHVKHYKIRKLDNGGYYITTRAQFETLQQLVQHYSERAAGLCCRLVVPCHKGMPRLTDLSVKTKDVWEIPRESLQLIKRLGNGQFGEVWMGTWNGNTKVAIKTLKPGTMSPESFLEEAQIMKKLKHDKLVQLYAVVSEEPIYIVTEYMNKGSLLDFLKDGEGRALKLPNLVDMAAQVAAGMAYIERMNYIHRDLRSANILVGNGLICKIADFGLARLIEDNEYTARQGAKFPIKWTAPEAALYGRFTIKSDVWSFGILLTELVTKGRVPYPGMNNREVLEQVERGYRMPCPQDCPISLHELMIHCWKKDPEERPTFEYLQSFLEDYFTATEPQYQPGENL
PIK3CA (Phosphatidylinositol 4,5-bisphosphate 3-kinase catalytic subunit alpha isoform), sequence (P42336 whole entry, canonical isoform): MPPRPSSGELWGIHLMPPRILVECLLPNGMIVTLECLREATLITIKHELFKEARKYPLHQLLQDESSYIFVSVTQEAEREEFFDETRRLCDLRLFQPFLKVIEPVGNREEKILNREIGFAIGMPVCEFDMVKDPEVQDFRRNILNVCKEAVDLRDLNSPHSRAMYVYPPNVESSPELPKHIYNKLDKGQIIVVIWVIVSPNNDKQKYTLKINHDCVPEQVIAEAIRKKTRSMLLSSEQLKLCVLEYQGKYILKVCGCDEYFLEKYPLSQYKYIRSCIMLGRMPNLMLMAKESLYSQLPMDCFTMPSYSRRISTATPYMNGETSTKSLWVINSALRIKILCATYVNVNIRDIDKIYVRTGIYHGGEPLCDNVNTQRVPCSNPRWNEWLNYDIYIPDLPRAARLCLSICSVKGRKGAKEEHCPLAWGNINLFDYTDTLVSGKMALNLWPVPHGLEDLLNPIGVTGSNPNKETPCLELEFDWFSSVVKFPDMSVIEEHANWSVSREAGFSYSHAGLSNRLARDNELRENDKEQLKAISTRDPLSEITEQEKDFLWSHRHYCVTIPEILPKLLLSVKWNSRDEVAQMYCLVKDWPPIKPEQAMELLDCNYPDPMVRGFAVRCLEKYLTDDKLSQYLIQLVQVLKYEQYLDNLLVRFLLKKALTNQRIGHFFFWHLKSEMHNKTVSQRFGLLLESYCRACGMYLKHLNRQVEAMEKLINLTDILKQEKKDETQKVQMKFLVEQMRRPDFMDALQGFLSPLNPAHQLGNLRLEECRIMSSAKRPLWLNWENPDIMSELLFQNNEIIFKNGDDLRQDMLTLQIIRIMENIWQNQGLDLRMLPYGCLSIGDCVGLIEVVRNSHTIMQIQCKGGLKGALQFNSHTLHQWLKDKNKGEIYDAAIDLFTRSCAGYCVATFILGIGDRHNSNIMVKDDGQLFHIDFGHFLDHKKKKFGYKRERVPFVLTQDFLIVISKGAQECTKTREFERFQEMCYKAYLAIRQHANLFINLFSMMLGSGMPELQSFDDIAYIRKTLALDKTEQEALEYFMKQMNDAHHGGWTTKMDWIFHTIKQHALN
Src (Proto-oncogene tyrosine-protein kinase Src), sequence (P12931 2-536 limits assumed): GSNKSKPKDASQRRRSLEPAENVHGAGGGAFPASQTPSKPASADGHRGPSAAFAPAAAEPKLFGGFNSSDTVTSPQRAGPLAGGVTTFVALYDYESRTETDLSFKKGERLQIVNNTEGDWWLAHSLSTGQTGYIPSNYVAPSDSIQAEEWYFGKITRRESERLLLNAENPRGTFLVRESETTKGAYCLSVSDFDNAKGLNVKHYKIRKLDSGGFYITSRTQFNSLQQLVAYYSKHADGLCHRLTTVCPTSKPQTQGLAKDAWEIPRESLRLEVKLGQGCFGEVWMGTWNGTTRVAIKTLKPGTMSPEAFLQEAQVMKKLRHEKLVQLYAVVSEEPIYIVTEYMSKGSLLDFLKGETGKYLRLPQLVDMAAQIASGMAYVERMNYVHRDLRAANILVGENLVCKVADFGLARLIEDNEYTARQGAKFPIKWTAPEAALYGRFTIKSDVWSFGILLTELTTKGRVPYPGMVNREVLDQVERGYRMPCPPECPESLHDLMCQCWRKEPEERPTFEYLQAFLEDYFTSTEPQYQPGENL

SMILES	CC50 [1] [µM]	IC50 [3] [µM]	selectivity ratio at 72 h [4]	selectivity ratio at 72 h [6]	IC50 [5, 24] [µM]	also measured
FC(F)(F)c1cccc(NNc2nc(NCCOc3ccccc3)nc3[nH]cnc23)c1	7.5	–	–	–	–	–
CNc1nc(Nc2cccc(C(=O)O)c2)c2nc[nH]c2n1	–	33.5	6	–	–	CC50 [2]: 200 µM; IC50 ([5]; huh-7): Not Active
FC(F)(F)c1ccc(/N=N/c2nc(NCCOc3ccccc3)nc3[nH]cnc23)cc1	8	–	–	–	–	–
COC(=O)c1cccc(Nc2nc(NCCO)nc3[nH]cnc23)c1	–	6.2	32	11	17.5	CC50 [2]: 200 µM
Oc1cccc(Nc2nc(NCCOc3ccccc3)nc3[nH]cnc23)c1	–	–	–	–	–	activity at 10 min, 5 µM [7]: > 98%; activity at 10 min, 5 µM [8]: 65%
O=C(O)c1cccc(Nc2nc(NCCOc3ccccc3)nc3[nH]cnc23)c1	–	29	7	7	28.2	CC50 [2]: 200 µM
COc1cc(Nc2nc(NCCOc3ccccc3)nc3[nH]cnc23)cc(OC)c1OC	7.5	–	–	–	–	–
FC(F)(F)c1cc(/N=N/c2nc(NCCOc3ccccc3)nc3[nH]cnc23)cc(C(F)(F)F)c1	7.5	–	–	–	–	–
Fc1cccc(/N=N/c2nc(NCCOc3ccccc3)nc3[nH]cnc23)c1	18.5	2.8	7	5	4	activity at 10 min, 5 µM [9]: 89%; selectivity ratio at 48 h [10]: 28; IC50 [11]: 226 µM; activity at 10 min, 5 µM [7]: > 98%; selectivity ratio at 48 h [12]: 30; activity at 10 min, 5 µM [13]: 78%; IC50 [14, 25]: 0.6 µM; activity at 10 min, 5 µM [8]: > 98%; IC50 [15]: > 100 µM; IC50 [16]: 0.6 µM; IC50 [17]: > 100 µM; activity at 10 min, 5 µM [18]: > 98%; Activity [19]: Active; IC50 [20]: > 100 µM; IC50 [21]: Not Active
CNc1nc(Nc2cccc(C(=O)OC)c2)c2nc[nH]c2n1	–	8	25	11	18	CC50 [2]: 200 µM
FC(F)(F)c1ccc(NNc2nc(NCCOc3ccccc3)nc3[nH]cnc23)cc1	8	–	–	–	–	–
Fc1cccc(Nc2nc(NCCOc3ccccc3)c3nc[nH]c3n2)c1	8	–	–	–	–	–
CNc1nc(Nc2cccc(F)c2)c2nc[nH]c2n1	84	14.7	6	9	9.3	–
OCCNc1nc(Nc2cccc(F)c2)c2nc[nH]c2n1	136	8.9	15	5	29.8	–
FC(F)(F)c1cccc(Nc2nc(NCCOc3ccccc3)c3nc[nH]c3n2)c1	6	–	–	–	–	–
FC(F)(F)c1cc(NNc2nc(NCCOc3ccccc3)nc3[nH]cnc23)cc(C(F)(F)F)c1	5	–	–	–	–	–
Nc1ncnc2c1ncn2[C@@H]1O[C@H](C[C@@H](N)CC[C@H](N)C(=O)O)[C@@H](O)[C@H]1O [SINEFUNGIN]	–	–	–	–	–	IC50 [11]: 0.63 µM; IC50 ([21]; read-out: IC50): 1.18 µM
OCCNc1nc(Nc2cccc(C(F)(F)F)c2)c2nc[nH]c2n1	50	10.6	5	11	4.5	selectivity ratio at 48 h [10]: 26; selectivity ratio at 48 h [12]: 33; IC50 [14, 25]: 1.9 µM; IC50 [16]: 1.5 µM
Oc1ccc(Nc2nc(NCCOc3ccccc3)nc3[nH]cnc23)cc1O	–	25	8	–	–	CC50 [2]: 200 µM; IC50 ([5]; huh-7): Not Active
Fc1cc(F)cc(/N=N/c2nc(NCCOc3ccccc3)nc3[nH]cnc23)c1	12	–	–	–	–	–
CNc1nc(Nc2cccc(C(F)(F)F)c2)c2nc[nH]c2n1	–	–	–	57	3.5	selectivity ratio at 72 h [22]: 41; CC50 [2]: 200 µM; IC50 ([14]; huh-7): Not Active; IC50 [23]: 4.9 µM
Fc1cc(F)cc(NNc2nc(NCCOc3ccccc3)nc3[nH]cnc23)c1	8.5	–	–	–	–	–
COC(=O)c1cccc(Nc2nc(NCCOc3ccccc3)nc3[nH]cnc23)c1	100	8.2	12	–	–	IC50 ([5]; huh-7): Not Active
